Active and inactive are the calls of the source. No cut-off for these calls is given here.
Experiments:
[1] = tested on: BMDM; test: Immunostimulatory activity in mincle-/- C57BL/6 mouse GM-CSF derived BMDM assessed as increase in TNF release at […] after 24 hrs by sandwich ELISA method; assay type: functional, cell-based
Procedure, shortened: (§1)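 Wild-type or Mincle−/− C57BL/6 bone marrow was cultured 8 days with GM-CSF 50 ng/mL in complete RPMI. Macrophages were detached with Acutase and seeded on ligand-coated plates (0.1 or 1 nmol/well); LPS 100 ng/mL was used as comparator. Supernatant was taken at 24 h and TNF, IL-6, IL-1β and MIP-2 measured by sandwich ELISA. Representative of three experiments in triplicate (±SD).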

[2] = molecular target: T1, C-type lectin domain family 4 member E (Mus musculus) (UniProt Q9R0Q8); test: Agonist activity at mincle in wild type C57BL/6 mouse GM-CSF derived BMDM assessed as increase in TNF release at 0.1 to 1 nmol after 24 hrs by sandwich ELISA; procedure, shortened: as §1
T1 sequence (whole entry): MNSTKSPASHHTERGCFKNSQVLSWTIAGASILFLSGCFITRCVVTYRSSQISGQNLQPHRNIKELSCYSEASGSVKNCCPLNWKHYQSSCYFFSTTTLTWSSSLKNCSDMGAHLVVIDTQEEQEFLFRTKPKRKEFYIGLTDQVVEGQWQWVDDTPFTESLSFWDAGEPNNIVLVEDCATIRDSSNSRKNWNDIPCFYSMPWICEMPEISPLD

[3] = molecular target: T2, C-type lectin domain family 4 member E (Homo sapiens) (UniProt Q9ULY5); test: Agonist activity at human mincle coupled with FcRgamma expressed in 2B4-NFAT-GFP reporter cells at higher concentration after 18 hrs by flow cytometric analysis; assay type: cell-based
T2 sequence (whole entry): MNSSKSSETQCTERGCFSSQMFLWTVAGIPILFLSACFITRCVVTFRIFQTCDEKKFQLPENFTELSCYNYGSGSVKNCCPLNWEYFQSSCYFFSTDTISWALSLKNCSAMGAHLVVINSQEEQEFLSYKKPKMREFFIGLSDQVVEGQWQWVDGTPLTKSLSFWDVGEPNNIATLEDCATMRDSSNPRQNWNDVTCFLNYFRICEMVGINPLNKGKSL
Procedure, shortened: (§2)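 2B4 NFAT-GFP reporter cells expressing mouse or human Mincle plus FcRγ were placed on plates coated with ligand at 0.01, 0.1 or 1 nmol/well; cells expressing FcRγ only served as negative control. Ligand was coated from isopropanol, 0.05 mM, and solvent evaporated. After 18 h, cells were harvested, stained with propidium iodide and GFP read by flow cytometry. Mean of three experiments in duplicate (±SEM).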

[4] = molecular target: T1, C-type lectin domain family 4 member E (Mus musculus); test: Agonist activity at mouse mincle coupled with FcRgamma expressed in 2B4-NFAT-GFP reporter cells at higher concentration after 18 hrs by flow cytometric analysis; assay type: cell-based; procedure, shortened: as §2
[5] = molecular target: T1, C-type lectin domain family 4 member E (Mus musculus); test: Agonist activity at mincle in wild type C57BL/6 mouse GM-CSF derived BMDM assessed as increase in IL-6 release at 0.1 to 1 nmol after 24 hrs by sandwich ELISA; procedure, shortened: as §1
[6] = Toxicity in Atlantic horseshoe crab blood limulus amebocyte lysate by chromogenic endotoxin test; settings: limulus polyphemus
Procedure, shortened: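 Endotoxin was measured by chromogenic Limulus amebocyte lysate assay at a sensitivity of ≤0.1 EU/mL.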

[7] = tested on: BMDM; test: Immunostimulatory activity in mincle-/- C57BL/6 mouse GM-CSF derived BMDM assessed as increase in MIP2 release at […] after 24 hrs by sandwich ELISA method; assay type: functional, cell-based; procedure, shortened: as §1
[8] = molecular target: T1, C-type lectin domain family 4 member E (Mus musculus); test: Binding affinity to recombinant mouse mincle extracellular domain fused with human IgG Fc expressed in HEK293T cells at 0.1 nmol by ELISA; assay type: cell-based; settings: HEK-293T
[9] = molecular target: T2, C-type lectin domain family 4 member E (Homo sapiens); test: Binding affinity to recombinant human mincle extracellular domain fused with human IgG Fc expressed in HEK293T cells at 0.1 nmol by ELISA; assay type: cell-based; settings: HEK-293T
[10] = molecular target: T1, C-type lectin domain family 4 member E (Mus musculus); test: Agonist activity at mincle in wild type C57BL/6 mouse GM-CSF derived BMDM assessed as increase in IL-1beta release at 0.1 to 1 nmol after 24 hrs by sandwich ELISA; procedure, shortened: as §1
[11] = tested on: BMDM; test: Immunostimulatory activity in mincle-/- C57BL/6 mouse GM-CSF derived BMDM assessed as increase in IL-1beta release at […] after 24 hrs by sandwich ELISA method; assay type: functional, cell-based; procedure, shortened: as §1
[12] = tested on: BMDM; test: Immunostimulatory activity in mincle-/- C57BL/6 mouse GM-CSF derived BMDM assessed as increase in IL-6 release at […] after 24 hrs by sandwich ELISA method; assay type: functional, cell-based; procedure, shortened: as §1
[13] = molecular target: T1, C-type lectin domain family 4 member E (Mus musculus); test: Agonist activity at mincle in wild type C57BL/6 mouse GM-CSF derived BMDM assessed as increase in MIP2 release at 0.1 to 1 nmol after 24 hrs by sandwich ELISA; procedure, shortened: as §1
[14] = species: Mus musculus; test: Adjuvant activity in immunized C57BL/6 mouse assessed as footpad swelling at 0.3 umol treated with ovalbumin for 7 days followed by stimulation with OVA for 7 days measured 24 to 48 hrs post OVA challenge; assay type: functional
[15] = species: Mus musculus; test: Adjuvant activity in immunized C57BL/6 mouse assessed as increase in OVA-specific IgG2b production in serum at 0.3 umol treated with ovalbumin for 7 days followed by stimulation with OVA for 7 days and restimulation with OVA measured 24 to 48 hrs post OVA challenge; assay type: functional
[16] = species: Mus musculus; test: Adjuvant activity in immunized C57BL/6 mouse assessed as increase in OVA-specific IgG production in serum at 0.3 umol treated with ovalbumin for 7 days followed by stimulation with OVA for 7 days and restimulation with OVA measured 24 to 48 hrs post OVA challenge; assay type: functional
Procedure, shortened: (§3)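 Sera were taken on days 0, 7 and 14 from C57BL/6 mice sensitized s.c. with emulsion containing OVA 200 μg ± adjuvant 0.3 μmol and footpad-challenged with OVA on day 7. OVA-specific IgG, IgG1, IgG2b and IgG2c were measured by ELISA with HRP-coupled anti-mouse secondaries. EC50 was taken from absorbance at 450 nm plotted against log serum concentration.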

[17] = species: Mus musculus; test: Adjuvant activity in immunized C57BL/6 mouse assessed as increase in antigen specific IFNgamma production in spelnocytes at 0.3 umol treated with ovalbumin for 7 days followed by stimulation with OVA for 7 days and restimulation with OVA measured 24 to 48 hrs post OVA challenge; assay type: functional, cell-based
Procedure, shortened: (§4)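 C57BL/6 mice (8–12 wk) given s.c. oil-in-water emulsion (mineral oil/Tween-80/PBS 9:1:90) holding OVA 200 μg ± adjuvant 0.3 μmol; controls were OVA alone or no OVA. Footpad challenge with OVA 100 μg on day 7, spleens taken day 14. Splenocytes restimulated with OVA 10, 30 or 100 μg/mL. Cell number read at 450 nm after 3 h with a count reagent; IFN-γ and IL-17 measured by ELISA.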

[18] = species: Mus musculus; test: Adjuvant activity in immunized C57BL/6 mouse assessed as increase in IL-17 production in spelnocytes at 0.3 umol treated with ovalbumin for 7 days followed by stimulation with OVA for 7 days and restimulation with OVA measured 24 to 48 hrs post OVA challenge; assay type: functional, cell-based; procedure, shortened: as §4
[19] = species: Mus musculus; test: Adjuvant activity in immunized C57BL/6 mouse assessed as increase in OVA-specific IgG2c production in serum at 0.3 umol treated with ovalbumin for 7 days followed by stimulation with OVA for 7 days and restimulation with OVA measured 24 to 48 hrs post OVA challenge relative to control; assay type: functional
[20] = species: Mus musculus; test: Adjuvant activity in immunized C57BL/6 mouse assessed as increase in OVA-specific IgG1 production in serum at 0.3 umol treated with ovalbumin for 7 days followed by stimulation with OVA for 7 days and restimulation with OVA measured 24 to 48 hrs post OVA challenge relative to control; assay type: functional; procedure, shortened: as §3

With CCCCOc1ccc(C(=O)OC[C@H]2O[C@H](O[C@H]3O[C@H](COC(=O)c4ccc(OCCCC)cc4O)[C@@H](O)[C@H](O)[C@H]3O)[C@H](O)[C@@H](O)[C@@H]2O)c(O)c1 the Activity [1] was “inactive”, the Activity [2] was “inactive” and the Activity [3] was “Active”. The Activity [4] was “Active”, the Activity [5] was “inactive” and the Activity [6] was “<= 0.1 EU/ml”. For the same molecule, the Activity [7] was “inactive”, the Activity [8] was “inactive” and the Activity [9] was “inactive”. The Activity [10] was “inactive”, the Activity [11] was “inactive” and the Activity [12] was “inactive”. The Activity [13] was “Active”.
For CCCCCCCCCCCCCCCCCCCCCC(=O)OC[C@H]1O[C@H](O[C@H]2O[C@H](COC(=O)CCCCCCCCCCCCCCCCCCCCC)[C@@H](O)[C@H](O)[C@H]2O)[C@H](O)[C@@H](O)[C@@H]1O, the Activity [2] was “Active”, the Activity [14] was “inactive” and the Activity [5] was “Active”. For the same molecule, the Activity [15] was “Active”, the Activity [16] was “Active” and the Activity [17] was “inactive”. The Activity [18] was “inactive”, the Activity [19] was “Active” and the Activity [10] was “Active”. The Activity [20] was “Active” and the Activity [13] was “Active”.

Source: ChEMBL document CHEMBL4033780, “Lipidated Brartemicin Analogues Are Potent Th1-Stimulating Vaccine Adjuvants” (J Med Chem, 2018)
